Source: PubChem (The Scripps Research Institute Molecular Screening Center)
LYPLA2 inh = blocks human lysophospholipase 2, a PME1 counter-screen. inhibition, % at 5.9 µM. recombinant LYPLA2, FP-Rh probe fluorescence polarization. O95372. hit rate 0.38% among 320,000;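 active means inhibition above the screen-wide mean plus 3 SD, limit set per campaign, cut at about 26% in these data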
Target sequence (O95372 whole entry, looked up): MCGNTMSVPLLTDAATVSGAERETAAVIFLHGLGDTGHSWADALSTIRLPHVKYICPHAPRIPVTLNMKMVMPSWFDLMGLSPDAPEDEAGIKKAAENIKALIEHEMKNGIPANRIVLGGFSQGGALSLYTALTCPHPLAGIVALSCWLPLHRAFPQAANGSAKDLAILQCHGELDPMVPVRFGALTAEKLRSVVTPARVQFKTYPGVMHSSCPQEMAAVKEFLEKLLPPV
LYPLA1 counter = blocks human lysophospholipase 1, a PME1 counter-screen; O75608; recombinant LYPLA1, FP-Rh probe fluorescence polarization; inhibition, % at 5.9 µM; hit rate 0.16% among 320,000; AID 2174;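 active means inhibition above the mean of all tested compounds plus 3 SD, set per campaign, cut at about 14% in these data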;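 further: inhibitors block serine hydrolase probe labeling of LYPLA1 so polarization falls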
Target sequence (O75608 whole entry, looked up): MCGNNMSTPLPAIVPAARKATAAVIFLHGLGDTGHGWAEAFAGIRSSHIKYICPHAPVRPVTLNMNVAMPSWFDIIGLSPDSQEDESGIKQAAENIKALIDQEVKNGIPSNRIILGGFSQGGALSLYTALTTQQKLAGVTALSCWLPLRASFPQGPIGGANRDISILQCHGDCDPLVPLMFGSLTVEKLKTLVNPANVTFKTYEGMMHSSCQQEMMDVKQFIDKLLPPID
RBBP9 inh = blocks human serine hydrolase RBBP9. recombinant RBBP9, FP-Rh probe fluorescence polarization. hit rate 0.2% among 220,000. inhibition, % at 7.94 µM. O75884;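 active means inhibition above the campaign mean of all tested compounds plus 3 SD, cut at about 14% in these data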
Target sequence (O75884 whole entry, looked up): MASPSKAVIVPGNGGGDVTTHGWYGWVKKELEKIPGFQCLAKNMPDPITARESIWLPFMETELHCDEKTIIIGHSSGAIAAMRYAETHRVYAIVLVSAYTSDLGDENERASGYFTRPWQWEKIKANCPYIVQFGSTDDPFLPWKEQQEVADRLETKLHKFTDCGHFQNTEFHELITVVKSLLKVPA
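Test system – recombinant human RBBP9 · Input – RBBP9 2.5 µM in dispensing solution, pre-mixing · Medium – Tris buffer pH 8.0, NaCl, Pluronic · Schedule – preincubation 30 min plus labeling 45 min at 25 °C · Measured by – fluorescence polarization · Measure – % inhibition · Controls – DMSO and no-protein wells · Replicates – one well per compound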
Fam108B inh = counter-screen for RBBP9 inhibitors: inhibitors of mouse Fam108B | hit rate 0.33% among 300,000 | inhibition, % at 9.51 µM | recombinant Fam108B, FP-Rh probe fluorescence polarization;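 active means inhibition above the screen mean inhibition plus 3 SD, computed separately per campaign, cut at about 18% in these data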;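 further: inhibitors lower polarization as less probe binds the enzyme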
PAD4 FP inh = inhibitors of human PAD4. inhibition, % at 6.36 µM. AID 485272. hit rate 0.41% among 330,000. recombinant PAD4, RCA probe fluorescence polarization;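 active means percent inhibition above a cutoff equal to the mean of all tested compounds plus 3 SD, cut at about 15% in these data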
PME-1 inh = PME-1 (human) inhibition; Q9Y570; recombinant PME-1, FP-Rh probe fluorescence polarization; inhibition, % at 5.9 µM; hit rate 0.53% among 320,000; AID 2130;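 active means inhibition above the campaign mean of all compounds plus 3 SD, cut at about 26% in these data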;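 further: competitive labeling of PME-1 active site by serine hydrolase directed probe; inhibitors block probe labeling so polarization falls and inhibition rises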
RBBP9 confirm = human RBBP9 inhibition, confirmation; shares compounds with RBBP9 inh; hit rate 36% among 410; recombinant RBBP9, FP-Rh probe fluorescence polarization; inhibition, % at 7.94 µM; AID 1537;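 active means inhibition above the hit cutoff derived for the primary screen, cut at about 15% in these data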
A number is an active result; 0 = inactive; - = not tested or not shown. Rows were chosen to be rich in hits. Some 1.3% of all compounds tested hit in one or more screens of this group.

SMILES	LYPLA2 inh	LYPLA1 counter	RBBP9 inh	Fam108B inh	PAD4 FP inh	PME-1 inh	RBBP9 confirm
Cc1cc(C)cc(N(C(=O)c2csnn2)C(C(=O)NC(C)(C)C)c2cccs2)c1 (stereo not drawn)	0	0	15.4	0	0	0	0
O=C(c1cc(N2CCOCC2)c(F)cc1[N+](=O)[O-])N1CCOCC1	0	0	-	0	0	0	-
Cc1ccc(NC(=S)N/N=C2\CC(C)(C)Oc3ccc(O)cc32)cc1	0	0	17.2	0	0	0	0
NNC(=O)c1cc(-c2ccc(N)cc2)nc2ccc(Br)cc12	0	0	14.8	0	0	0	68.5
CC1=CC(C)(C)N(S(=O)(=O)c2ccc(C)cc2)c2cc(C)ccc21	0	0	20.7	0	0	0	0
O=C1CCC(=O)N1c1ccc(-c2nc3sc4c(c3c(=O)o2)CCC4)cc1	0	0	15.0	0	0	0	0
CCC(=O)N=c1n(C)c2ccccc2n1CCOc1ccccc1	0	0	15.6	0	0	0	0
CN(C)S(=O)(=O)c1cccc(NC(=S)Nc2cccc3cnccc23)c1	-	-	19.2	-	-	-	0
Cc1ccc(C)c(OC(C)C(=O)Nc2nccs2)c1 (stereo not drawn)	0	0	-	0	0	0	-
CC(=O)Nc1ccc(N(C(=O)CNC(=O)c2ccco2)C(C(=O)NC2CCCC2)c2ccco2)cc1 (stereo not drawn)	0	0	-	0	0	0	-
O=C(Nc1cnn(Cc2ccc(Cl)cc2)c1)c1ccc([N+](=O)[O-])cc1	0	0	0	0	0	0	-
Cc1c(C(=O)O)sc(S(=O)(=O)N2CCNCC2)c1C(=O)O	-	-	19.5	-	-	-	0
Cc1ccccc1N=Nc1c(C)[nH]n(C(N)=S)c1=O	0	0	0	0	0	0	-
Nc1nc(-c2cccnc2)nn1C(=O)CCc1ccccc1	0	0	14.3	0	0	0	0
O=C(COc1ccc([N+](=O)[O-])cc1)NC(C(=O)O)C(O)c1cccc([N+](=O)[O-])c1 (stereo not drawn)	0	0	0	0	0	0	-
CNC(=O)COC(=O)c1cc2c(C)nn(-c3ccc(F)cc3)c2s1	0	0	0	0	0	0	-
O=[N+]([O-])c1ccc(Cl)c(C2Nc3cccc4cccc(c34)N2)c1	0	0	35.3	0	0	0	36.6
CCOC(=O)c1nn(-c2ccc(C)c(C)c2)c(=O)c2c(N)scc12	0	0	18.4	0	0	0	38.1
CC(=O)Nc1ccc(OCC[n+]2cccc(C(N)=O)c2)cc1	0	0	14.4	0	0	0	0
CCCC(CCC)C(=O)Nc1c[nH]c(=O)[nH]c1=O	0	0	16.7	0	0	0	0
C[C@@H]1COC(=O)[C@@H](CC(=O)OC(C)(C)C)C/C=C\C[C@@H](CC(=O)NCCO)C(=O)N1	-	-	-	-	0	-	-
O=C(NCCc1ccc(OC(F)F)cc1)C1CC(=O)N(c2ccc3c(c2)OCCO3)C1 (stereo not drawn)	0	0	-	-	0	0	-
COc1cccc(-c2csc(N3CCN(CC(=O)Nc4ccc5c(c4)OCO5)CC3)n2)c1	0	0	0	0	0	0	-
Cc1ccccc1NC(=O)c1sc2nc3c(c(-c4ccco4)c2c1N)CCCC3	0	0	15.4	0	0	0	0
CC(=O)c1ccc(NC(=O)c2cccc(N3C(=O)c4ccccc4C3=O)c2)cc1	0	0	-	0	0	0	-
SMILES	LYPLA2 inh	LYPLA1 counter	RBBP9 inh	Fam108B inh	PAD4 FP inh	PME-1 inh	RBBP9 confirm
COc1ccc(/C=C/C(=O)NC(=S)NNC(=O)Cc2cccs2)cc1OC	0	0	14.9	0	0	0	0
O=C(OC1CCCCC1)c1ccc2c(c1)C1C=CCC1C(C(=O)O)N2 (stereo not drawn)	-	-	0	-	-	-	-
COc1ccc(OC)c(NC(=O)c2c(NC(=O)CCC(=O)O)sc3c2CCCCC3)c1	0	0	21.0	0	0	0	0
CCCc1nnc(NC(=O)CN2CCN(C)CC2)s1	0	0	16.7	0	0	0	0
Cc1ccc(S(=O)(=O)N2CCN(C(=O)c3ccnn3C)CC2)cc1C	0	0	-	0	0	0	-
Cc1cc(Oc2ccc(C#N)cc2)nc(NCc2ccccc2)n1	0	0	0	0	0	0	-
Cc1cccc(OCCCC(=O)Nc2ccc(N(C)C)cc2)c1	0	0	18.1	0	0	0	26.3
COc1ccc(N(C(C)=O)c2nc3ccccc3[nH]2)cc1	0	0	-	0	0	0	-
O=C(NC(Cc1ccc2c(c1)OCO2)C(=O)NC(Cc1ccccc1)C(=O)O)c1ccccc1 (stereo not drawn)	0	0	0	0	0	0	-
O=C(Nc1ccc2nsnc2c1)N1CCCCC1	0	0	0	0	0	0	-
COc1ccc(CN(Cc2ccc(C(=O)O)cc2)C(=S)Nc2ccc(C)cc2)cc1OC	0	0	0	0	0	0	-
Cc1c(NC(=O)COC(=O)C(c2ccc(Cl)cc2)C(C)C)c(=O)n(-c2ccccc2)n1C (stereo not drawn)	0	0	0	0	0	0	-
CC(=O)c1sc2nc(-c3ccco3)ccc2c1N	0	0	20.9	0	0	0	35.1
COc1ccccc1C1Nc2cccc3cccc(c23)N1	0	0	0	0	0	0	-
O=C(Cc1cccs1)Nc1ccccc1NC(=O)Cc1cccs1	0	0	15.4	0	0	0	0
COc1ccc(-c2nnc(-c3cccs3)o2)cc1OC	0	0	0	0	0	0	-
O=C(c1cc2c(s1)CCCC2)n1cccn1	0	0	42.2	0	0	0	0
Cc1cccc(-n2c(SCC(=O)NCc3ccc4c(c3)OCO4)nc3ccccc3c2=O)c1	0	0	0	0	0	0	-
O=[N+]([O-])c1ccc(Sc2cccc[n+]2[O-])c2nonc12	-	-	19.4	-	-	-	49.6
O=C(O)CN1CCN(Cc2ccccc2Cl)C1=O	0	0	15.6	0	0	0	0
Cc1cnc(C(=O)Nc2ccccc2-c2nnn(CC(=O)NC3CCCC3)n2)cn1	0	0	0	0	0	0	-
CCCN1C(=O)S/C(=C/c2ccc(N3CCOCC3)o2)C1=O	0	0	14.5	0	0	0	0
CN(C)c1ccc(Nc2nc(-c3cccnc3)cs2)cc1	0	0	20.4	0	0	0	22.0
COc1ccc(/C=N/NC(=O)c2cccnc2)cc1CN1CCc2ccccc2C1	0	0	0	0	0	0	-
O=C(N/N=C/c1ccc(O)c(O)c1O)/C(=C/c1ccc([N+](=O)[O-])cc1)NC(=O)c1ccccc1	0	0	17.9	0	0	0	38.4
SMILES	LYPLA2 inh	LYPLA1 counter	RBBP9 inh	Fam108B inh	PAD4 FP inh	PME-1 inh	RBBP9 confirm
CC1CCCC(C)N1C(=O)COC(=O)C(Cc1ccccc1)NC(=O)c1cccs1 (stereo not drawn)	0	0	16.1	0	0	0	0
CC(=NC1CC1)c1c(-c2ccccc2)[nH]n(-c2nc3ccccc3s2)c1=O	0	0	0	0	0	0	-
CCC(NS(=O)(=O)c1ccc(C)cc1)C(=O)Nc1ccc(NC(C)=O)cc1 (stereo not drawn)	0	0	15.5	0	0	0	0
CCN(C(=O)C1CCCCC1)c1nnc(-c2cccnc2)s1	0	0	14.3	0	0	0	0
CCc1ccccc1N(CC(=O)NCc1ccco1)C(=O)CCC(=O)Nc1nccs1	0	0	-	0	0	0	-
O=C(NCC1(N2CCOCC2)CCCCC1)c1cccc(S(=O)(=O)N2CCc3ccccc3C2)c1	0	0	0	0	0	0	-
CCCN(CC#CC(O)(c1ccccc1)c1cccnc1)CCC (stereo not drawn)	0	0	22.3	0	0	0	0
